From ChEMBL document CHEMBL1154396, “1-(5-Carboxyindol-1-yl)propan-2-ones as inhibitors of human cytosolic phospholipase A2alpha: synthesis and properties of bioisosteric benzimidazole, benzotriazole and indazole analogues” (Bioorg Med Chem Lett, 2009)
Values after ≈ are worked out from the molar mass of the structure shown.

Legend:
Liver microsomes = test: Metabolic stability in rat liver microsomes; assay type: ADME, Microsome
Outline: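 Rat liver microsomes incubated aerobically with test compound, with and without NADPH, stopped after 30 min. Parent remaining in the NADPH incubation quantified by reversed-phase HPLC with UV detection against the NADPH-free reference incubation and given as percent remaining. Main metabolite structure confirmed by LC/MS. Mean of at least two independent determinations.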

[1] = Thermodynamic solubility in sodium phosphate buffer at pH 7.4; assay type: physicochemical
Outline: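 Thermodynamic method: solid compound suspended in sodium phosphate buffer pH 7.4, sonicated 10 min, then shaken 20 h at room temperature. Undissolved material removed by centrifugation, and dissolved concentration in the aqueous phase measured by HPLC.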

[2] = biological target: T1, Cytosolic phospholipase A2 (Homo sapiens, UniProt P47712); test: Inhibition of cPLA2 in human platelets assessed as arachidonic acid release
T1 sequence (P47712 whole entry): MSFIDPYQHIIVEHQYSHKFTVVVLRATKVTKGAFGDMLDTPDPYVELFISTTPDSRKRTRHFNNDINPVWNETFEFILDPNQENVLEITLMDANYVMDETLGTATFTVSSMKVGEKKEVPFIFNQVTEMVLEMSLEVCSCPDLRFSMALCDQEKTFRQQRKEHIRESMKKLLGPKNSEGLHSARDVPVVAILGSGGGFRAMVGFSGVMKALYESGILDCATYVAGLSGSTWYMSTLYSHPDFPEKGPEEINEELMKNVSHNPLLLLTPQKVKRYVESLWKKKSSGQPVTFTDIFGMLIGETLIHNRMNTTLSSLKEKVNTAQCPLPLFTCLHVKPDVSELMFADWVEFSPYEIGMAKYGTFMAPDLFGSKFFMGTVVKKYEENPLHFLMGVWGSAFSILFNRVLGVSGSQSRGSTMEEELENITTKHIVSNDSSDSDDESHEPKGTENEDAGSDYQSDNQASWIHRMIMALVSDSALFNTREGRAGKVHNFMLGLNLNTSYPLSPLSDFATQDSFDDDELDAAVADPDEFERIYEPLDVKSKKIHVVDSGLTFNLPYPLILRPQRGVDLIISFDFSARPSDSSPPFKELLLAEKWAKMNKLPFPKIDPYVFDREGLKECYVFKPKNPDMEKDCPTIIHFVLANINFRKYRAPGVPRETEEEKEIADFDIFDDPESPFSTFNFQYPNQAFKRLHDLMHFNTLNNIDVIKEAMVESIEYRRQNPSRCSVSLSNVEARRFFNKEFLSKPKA
Outline: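 cPLA2α purified from human platelets; substrate covesicles of 1-stearoyl-2-arachidonoyl-sn-glycero-3-phosphocholine (SAPC) with 1,2-dioleoyl-sn-glycerol (DOG). Arachidonic acid released from SAPC after 60 min incubation quantified by reversed-phase HPLC, UV 200 nm; inhibition from release with vs without compound. IC50 values are means of at least two independent determinations.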

Compound	Stability (Liver microsomes) [%]	solubility thermodynamic [1] [µg/mL]	IC50 [2] [µM]
CCCCCCCCc1ccc(OCC(=O)Cn2ccc3ccc(C(=O)O)cc32)cc1	39	< 1	–
CCCCCCCCc1ccc(OCC(=O)Cn2ncc3ccc(C(=O)O)cc32)cc1	36	5 (≈ 11.8 µM)	0.026
CCCCCCCCc1ccc(OCC(=O)Cn2cnc3cc(C(=O)O)ccc32)cc1	49	22 (≈ 52.1 µM)	0.15
CCCCCCCCc1ccc(OCC(=O)Cn2ncc3cc(C(=O)O)ccc32)cc1	64	< 1	0.005
CCCCCCCCc1ccc(OCC(=O)Cn2nnc3cc(C(=O)O)ccc32)cc1	43	< 1	0.026
CCCCCCCCc1ccc(OCC(=O)Cn2nnc3ccc(C(=O)O)cc32)cc1	44	2 (≈ 4.72 µM)	0.016
CCCCCCCCc1ccc(OCC(=O)Cn2cnc3ccc(C(=O)O)cc32)cc1	40	7 (≈ 16.6 µM)	0.085
